Laboratory results as given in ChEMBL document CHEMBL1123134, “Diterpenoid sweeteners. Synthesis and sensory evaluation of stevioside analogues with improved organoleptic properties” (1985).

Tests used:
Format in all cases: functional
Homo sapiens [1] = organism: Homo sapiens; assay: Sensory evaluation was done for sweetness at a concentration of 1000 p.p.m. against sample intensity relative to 10% sucrose.
Summary of the method: (§1)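 Aqueous sample solutions were tasted at about pH 7, so carboxylic acids were in ionized form.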

Homo sapiens [2] = organism: Homo sapiens; assay: Sensory evaluation was done at a concentration of 1000 p.p.m. against other properties.; summary of the method: as §1
Homo sapiens [3] = organism: Homo sapiens; assay: Sensory evaluation was done for sweetness at a concentration of 1000 p.p.m. against compound potency calculated on a molar basis.
Summary of the method: (§2)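 Solutions were tasted at about pH 7. Sweetness potency was expressed two ways: Pw, calculated on a weight basis, and Pm, calculated on a molar basis.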

Homo sapiens [4] = organism: Homo sapiens; assay: Sensory evaluation was done at a concentration of 1000 p.p.m. against property of bitterness.; summary of the method: as §1
Homo sapiens [5] = organism: Homo sapiens; assay: Sensory evaluation was done for sweetness at a concentration of 1000 p.p.m. against compound potency calculated on weight basis.; summary of the method: as §2
Homo sapiens [6] = organism: Homo sapiens; assay: Sensory evaluation was done at a concentration of 1000 p.p.m. against property of sweetness.; summary of the method: as §1
Homo sapiens [7] = organism: Homo sapiens; assay: Sensory evaluation was done for sweetness at a concentration of 550 p.p.m. against sample intensity relative to 10% sucrose.
Summary of the method: (§3)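 Sweetness tasted in solutions held near pH ~7, so carboxylic acids are ionized. Potency is reported two ways: on a weight basis (Pw) and on a molar basis (Pm).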

Homo sapiens [8] = organism: Homo sapiens; assay: Sensory evaluation was done for sweetness at a concentration of 550 p.p.m. against compound potency calculated on a molar basis.; summary of the method: as §3
Homo sapiens [9] = organism: Homo sapiens; assay: Sensory evaluation was done at a concentration of 550 p.p.m. against other properties.; summary of the method: as §1
Homo sapiens [10] = organism: Homo sapiens; assay: Sensory evaluation was done at a concentration of 550 p.p.m. against property of bitterness.; summary of the method: as §1
Homo sapiens [11] = organism: Homo sapiens; assay: Sensory evaluation was done at a concentration of 550 p.p.m. against property of sweetness.; summary of the method: as §1
Homo sapiens [12] = organism: Homo sapiens; assay: Sensory evaluation was done for sweetness at a concentration of 550 p.p.m. against compound potency calculated on weight basis.; summary of the method: as §3
Homo sapiens [13] = organism: Homo sapiens; assay: Sensory evaluation was done for sweetness at a concentration of 750 p.p.m. against compound potency calculated on a molar basis.; summary of the method: as §3
Homo sapiens [14] = organism: Homo sapiens; assay: Sensory evaluation was done for sweetness at a concentration of 750 p.p.m. against compound potency calculated on weight basis.; summary of the method: as §3
Homo sapiens [15] = organism: Homo sapiens; assay: Sensory evaluation was done at a concentration of 750 p.p.m. against other properties.; summary of the method: as §1
Homo sapiens [16] = organism: Homo sapiens; assay: Sensory evaluation was done at a concentration of 750 p.p.m. against property of sweetness.; summary of the method: as §1
Homo sapiens [17] = organism: Homo sapiens; assay: Sensory evaluation was done for sweetness at a concentration of 750 p.p.m. against sample intensity relative to 10% sucrose.; summary of the method: as §3
Homo sapiens [18] = organism: Homo sapiens; assay: Sensory evaluation was done at a concentration of 750 p.p.m. against property of bitterness.; summary of the method: as §1
Homo sapiens [19] = organism: Homo sapiens; assay: Sensory evaluation was done at a concentration of 631 p.p.m. against property of sweetness.; summary of the method: as §1
Homo sapiens [20] = organism: Homo sapiens; assay: Sensory evaluation was done at a concentration of 631 p.p.m. against other properties.; summary of the method: as §1
Homo sapiens [21] = organism: Homo sapiens; assay: Sensory evaluation was done for sweetness at a concentration of 631 p.p.m. against compound potency calculated on a molar basis.; summary of the method: as §3
Homo sapiens [22] = organism: Homo sapiens; assay: Sensory evaluation was done for sweetness at a concentration of 631 p.p.m. against compound potency calculated on weight basis.; summary of the method: as §3
Homo sapiens [23] = organism: Homo sapiens; assay: Sensory evaluation was done for sweetness at a concentration of 631 p.p.m. against sample intensity relative to 10% sucrose.; summary of the method: as §3
Homo sapiens [24] = organism: Homo sapiens; assay: Sensory evaluation was done at a concentration of 631 p.p.m. against property of bitterness.; summary of the method: as §1
Homo sapiens [25] = organism: Homo sapiens; assay: Sensory evaluation was done at a concentration of 634 p.p.m. against property of sweetness.; summary of the method: as §1
Homo sapiens [26] = organism: Homo sapiens; assay: Sensory evaluation was done at a concentration of 634 p.p.m. against other properties.; summary of the method: as §1
Homo sapiens [27] = organism: Homo sapiens; assay: Sensory evaluation was done for sweetness at a concentration of 634 p.p.m. against sample intensity relative to 10% sucrose.; summary of the method: as §3
Homo sapiens [28] = organism: Homo sapiens; assay: Sensory evaluation was done at a concentration of 634 p.p.m. against property of bitterness.; summary of the method: as §1
Homo sapiens [29] = organism: Homo sapiens; assay: Sensory evaluation was done for sweetness at a concentration of 634 p.p.m. against compound potency calculated on weight basis.; summary of the method: as §3
Homo sapiens [30] = organism: Homo sapiens; assay: Sensory evaluation was done for sweetness at a concentration of 634 p.p.m. against compound potency calculated on a molar basis.; summary of the method: as §3
Homo sapiens [31] = organism: Homo sapiens; assay: Sensory evaluation was done at a concentration of 500 p.p.m. against property of sweetness.; summary of the method: as §1
Homo sapiens [32] = organism: Homo sapiens; assay: Sensory evaluation was done for sweetness at a concentration of 500 p.p.m. against compound potency calculated on a molar basis.; summary of the method: as §3
Homo sapiens [33] = organism: Homo sapiens; assay: Sensory evaluation was done at a concentration of 500 p.p.m. against other properties.; summary of the method: as §1
Homo sapiens [34] = organism: Homo sapiens; assay: Sensory evaluation was done at a concentration of 500 p.p.m. against property of bitterness.; summary of the method: as §1
Homo sapiens [35] = organism: Homo sapiens; assay: Sensory evaluation was done for sweetness at a concentration of 500 p.p.m. against sample intensity relative to 10% sucrose.; summary of the method: as §3
Homo sapiens [36] = organism: Homo sapiens; assay: Sensory evaluation was done for sweetness at a concentration of 500 p.p.m. against compound potency calculated on weight basis.; summary of the method: as §3
Homo sapiens [37] = organism: Homo sapiens; assay: Sensory evaluation was done for sweetness at a concentration of 3000 p.p.m. against sample intensity relative to 10% sucrose.
Summary of the method: (§4)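 Sensory evaluation of the samples in solution at pH ~7, where carboxylic acids are ionized.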

Homo sapiens [38] = organism: Homo sapiens; assay: Sensory evaluation was done at a concentration of 3000 p.p.m. against other properties.; summary of the method: as §4
Homo sapiens [39] = organism: Homo sapiens; assay: Sensory evaluation was done at a concentration of 3000 p.p.m. against property of bitterness.; summary of the method: as §4
Homo sapiens [40] = organism: Homo sapiens; assay: Sensory evaluation was done for sweetness at a concentration of 3000 p.p.m. against compound potency calculated on a molar basis.; summary of the method: as §4
Homo sapiens [41] = organism: Homo sapiens; assay: Sensory evaluation was done at a concentration of 3000 p.p.m. against property of sweetness.; summary of the method: as §4
Homo sapiens [42] = organism: Homo sapiens; assay: Sensory evaluation was done for sweetness at a concentration of 3000 p.p.m. against compound potency calculated on weight basis.; summary of the method: as §4

Compound: CC1=CC(=O)NS(=O)(=O)O1 [ACESULFAME]
- Ip (Homo sapiens [1]): 1
- Sensory evaluation (Homo sapiens [2]): 1
- Pm (Homo sapiens [3]): 55
- Sensory evaluation (Homo sapiens [4]): 16
- Pw (Homo sapiens [5]): 100
- Sensory evaluation (Homo sapiens [6]): 83

Compound: C=C1C[C@@]23CC[C@H]4[C@@](C)(CCC[C@@]4(C)C(=O)OC(CCC(=O)[O-])C(=O)O)[C@@H]2CC[C@]1(O[C@@H]1O[C@@H](CO)[C@@H](O)[C@H](O)[C@@H]1O[C@@H]1O[C@@H](CO)[C@@H](O)[C@H](O)[C@@H]1O)C3.[Na+] (some centres not stated)
- Ip (Homo sapiens [7]): 0.9
- Pm (Homo sapiens [8]): 380
- Sensory evaluation (Homo sapiens [9]): 10
- Sensory evaluation (Homo sapiens [10]): 2
- Sensory evaluation (Homo sapiens [11]): 84
- Pw (Homo sapiens [12]): 160

Compound: COC(=O)[C@H](Cc1ccccc1)NC(=O)[C@@H](N)CC(=O)O [ASPARTAME]
- Pm (Homo sapiens [13]): 85
- Pw (Homo sapiens [14]): 130
- Sensory evaluation (Homo sapiens [15]): 0
- Sensory evaluation (Homo sapiens [16]): 100
- Ip (Homo sapiens [17]): 1
- Sensory evaluation (Homo sapiens [18]): 0

Compound: C=C1C[C@@]23CC[C@H]4[C@@](C)(CCC[C@@]4(C)C(=O)OCCC(S(=O)(=O)[O-])S(=O)(=O)[O-])[C@@H]2CC[C@]1(O[C@H]1O[C@H](CO)[C@@H](O)[C@H](O)[C@H]1O[C@@H]1O[C@H](CO)[C@@H](O)[C@H](O)[C@H]1O)C3.[Na+].[Na+]
- Sensory evaluation (Homo sapiens [19]): 96
- Sensory evaluation (Homo sapiens [20]): 4
- Pm (Homo sapiens [21]): 310
- Pw (Homo sapiens [22]): 120
- Ip (Homo sapiens [23]): 0.8
- Sensory evaluation (Homo sapiens [24]): 0

Compound: C=C1C[C@@]23CC[C@H]4[C@@](C)(CCC[C@@]4(C)C(=O)OCC(=O)O)[C@@H]2CC[C@]1(O[C@@H]1O[C@@H](CO)[C@@H](O)[C@H](O)[C@@H]1O[C@@H]1O[C@@H](CO)[C@@H](O)[C@H](O)[C@@H]1O)C3
- Sensory evaluation (Homo sapiens [25]): 80
- Sensory evaluation (Homo sapiens [26]): 1
- Ip (Homo sapiens [27]): 0.9
- Sensory evaluation (Homo sapiens [28]): 19
- Pw (Homo sapiens [29]): 140
- Pm (Homo sapiens [30]): 310

Compound: C=C1C[C@@]23CC[C@H]4[C@@](C)(CCC[C@@]4(C)C(=O)O[C@@H]4O[C@H](CO)[C@@H](O)[C@H](O)[C@H]4O)[C@@H]2CC[C@]1(O[C@@H]1O[C@H](CO)[C@@H](O)[C@H](O)[C@H]1O[C@@H]1O[C@H](CO)[C@@H](O)[C@H](O)[C@H]1O)C3 [STEVIOSIDE]
- Sensory evaluation (Homo sapiens [31]): 62
- Pm (Homo sapiens [32]): 440
- Sensory evaluation (Homo sapiens [33]): 8
- Sensory evaluation (Homo sapiens [34]): 30
- Ip (Homo sapiens [35]): 0.9
- Pw (Homo sapiens [36]): 190

Compound: CC12CC[C@](C)(C(=O)O)CC1C1=CC(=O)[C@@H]3[C@@]4(C)CC[C@H](O[C@H]5O[C@H](C(=O)O)[C@@H](O)[C@H](O)[C@H]5O[C@@H]5O[C@H](C(=O)O)[C@@H](O)[C@H](O)[C@H]5O)C(C)(C)[C@@H]4CC[C@@]3(C)[C@]1(C)CC2.N (some centres not stated)
- Ip (Homo sapiens [37]): 1
- Sensory evaluation (Homo sapiens [38]): 13
- Sensory evaluation (Homo sapiens [39]): 3
- Pm (Homo sapiens [40]): 90
- Sensory evaluation (Homo sapiens [41]): 84
- Pw (Homo sapiens [42]): 33
